KCNK3 inh: human KCNK3 channel inhibition, primary screen. B-score at 10 µM. CHO-KCNK3 thallium flux, FluxOR fluorescence; stronger effect = lower value. 340,000 tested, 0.84% active. O14649;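 active = B-score under library mean minus 4 SD, starting fluorescence ratio at most library mean plus 5 SD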;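 note: more negative B-score means stronger inhibition of thallium flux through KCNK3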
hERG protect: shields human hERG channel from block by proarrhythmic agents. Q12809. CHO-hERG, FluxOR thallium flux, dofetilide IC70 present. activation (rescue from dofetilide block), less the hit threshold, % at 10 µM. 310,000 tested, 0.51% active. AID 1511;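 active = activation above the mean of controls blocked by dofetilide plus 5 SD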;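 note: thallium influx through hERG after potassium depolarization seen as dye fluorescence rise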
KCNK9 inh: blocks the human KCNK9 two-pore domain potassium channel; B-score at 10 µM; Q9NPC2; 310,000 tested, 1.2% active; AID 488922; HEK293 KCNK9, FluxOR thallium flux fluorescence; stronger effect = lower value;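 active = ratio B-score over 3 SD below the library mean, with starting fluorescence within 5 SD of its mean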;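 note: negative B-score means less thallium flux so channel inhibition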
KCNQ1 block: inhibitors of human KCNQ1 potassium channel. AID 2642. 310,000 tested, 1.3% active. CHO-K1 KCNQ1, FluxOR thallium flux fluorescence; stronger effect = higher value. B-score at 10 µM;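 active = compounds whose thallium flux B-score, printed positive for inhibition, exceeds three library SD while starting fluorescence stays within three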;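 note: channel opened by potassium depolarization with thallium stimulus after 20 min compound exposure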
KCNQ1 act: potentiators or activators of human KCNQ1 potassium channel; 310,000 tested, 0.35% active; AID 2648; CHO-K1 KCNQ1, thallium flux FluxOR fluorescence; stronger effect = higher value; B-score at 10 µM;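 active = fluorescence ratio B-score, a plate-corrected score, at least three library SD, with initial intensity B-score within 5 SD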
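Assay system: CHO-K1 cells stably expressing KCNQ1; Medium: assay buffer with matched DMSO; Also added: K+/Tl+ depolarizing stimulus; Dosing: single dose; Timing: dye 90 min, compound 20 min, room temperature; Measured by: kinetic FluxOR thallium fluorescence, 10-s 1-Hz baseline, 110-s post-stimulus read; Read-out: peak-minus-minimum fluorescence over initial fluorescence, negative-control normalized, B-scored.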
Kir21 block: blocks the mouse Kir2.1 inward-rectifier potassium channel; B-score at 10 µM; 310,000 tested, 0.85% active; AID 1672; HEK293-Kir2.1, FluxOR thallium flux fluorescence; stronger effect = lower value;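 active = fluorescence ratio B-score at or below minus 3 SD of library scores, with starting-brightness B-score within 2 SD, cut at about -4.2 in these data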;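 note: channel flux triggered by added potassium and thallium sulfate stimulus; B-score of peak minus minimum fluorescence over baseline after thallium stimulus; more negative B-score means stronger Kir2.1 block with less thallium influx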
* marks the source's active call; other numbers are inactive results; i = inactive; nt = not tested or not shown. Hits are enriched below; roughly 3.8% of the tested compounds scored in any of these assays.

SMILES	KCNK3 inh	hERG protect	KCNK9 inh	KCNQ1 block	KCNQ1 act	Kir21 block
O=C(Nc1ccc(OC(F)(F)F)cc1)Nc1cccc([N+](=O)[O-])c1	i	-18	i	7*	i	-0.31
Cc1ccc(CN2C(=O)c3ccccc3NC2c2cc(Br)ccc2O)cc1 (stereo not given)	i	-13	i	13*	i	0.03
Cc1cc(C)c2[nH]c(C(=O)Nc3ccc(F)cc3Br)cc2c1	i	0	i	i	i	0.13
O=C1C(Cl)=C(NCc2cccnc2)C(=O)c2ccccc21	i	-17	i	9*	i	-0.84
CCN(CC1COc2ccccc2O1)S(=O)(=O)c1ccc(C)cc1 (stereo not given)	i	-12	i	i	i	-4.8*
COc1ccc(OC)c(CNC(=O)C(C)n2nc(C)c3c(C)n(-c4ccccc4)nc3c2=O)c1 (stereo not given)	i	-3	i	i	i	1.3
CCCCOc1ccc(N2C(=O)C(C)CNC2=S)cc1 (stereo not given)	i	nt	nt	nt	nt	nt
Cc1ccc(S(=O)(=O)CCC(=O)Nc2ccccc2C)cc1	i	-10	i	i	i	0.36
CC1CCc2c(sc3ncnc(SCC(=O)Nc4ccc(C(=O)O)cc4)c23)C1 (stereo not given)	i	-17	i	i	i	0.02
CCCCCCCN1C(Nc2ccccc2)=NC[C@@H]1Cc1ccccc1	i	-22	i	7*	i	-5.6*
COc1ccccc1C(CCNCc1ccccc1)c1ccc(OC(C)C)cc1 (stereo not given)	i	-20	i	i	i	-6.3*
COc1ccc(CC(=O)Nc2nc(-c3ccc(F)c(F)c3)cs2)cc1	i	-8	i	i	i	-0.12
O=C(NCc1ccco1)c1ccc(S(=O)(=O)N2CCCc3ccccc32)cc1	i	-9	-6.9*	i	i	-0.99
Cc1nc(N2CCC(C)CC2)c2c(C)c(C(=O)Nc3ccccc3C(F)(F)F)sc2n1	i	-14	-7.4*	i	i	-1.6
Cc1cccc(C)c1NC(=O)CNC(=O)Cc1ccccc1[N+](=O)[O-]	i	-4	i	i	i	-0.22
CCOC(=O)C1OC1(c1ccccc1)c1ccccc1 (stereo not given)	i	nt	nt	nt	nt	nt
Oc1ccc2ccccc2c1-c1sc(Nc2ccccc2)n[n+]1-c1ccc(F)cc1	i	-22	i	9*	i	-0.32
CC(=O)Nc1cccc(OCC(O)Cn2cnc3ccccc32)c1 (stereo not given)	i	-4	i	i	i	-0.46
COc1cc(Cl)c(CN2CCCC(CO)(Cc3ccccc3)C2)cc1OC (stereo not given)	i	-5	i	i	i	-2.5
CCOC(=O)c1c(-c2ccccc2)oc2ccc(OC)cc12	i	-2	i	i	i	-0.55
COc1ccc(CCN(C(=O)Cn2nnc3ccccc32)C(C(=O)NCC2CCCO2)c2ccncc2)cc1OC (stereo not given)	i	39*	i	i	i	0.25
Cc1cccc(NC(=S)NCC(c2ccccc2)N(C)C)c1 (stereo not given)	i	-17	i	i	i	-0.93
O=C(O)C1(c2ccccc2)CCN(S(=O)(=O)c2ccccc2)CC1	i	1	i	i	i	-0.99
COc1cccc(NC(=O)c2oc3ccccc3c2NC(=O)c2ccc3c(c2)OCO3)c1	i	-13	-7.9*	i	i	0.28
COc1ccccc1C(CCNCc1ccc(N(C)C)cc1)c1ccc(OC(C)C)cc1 (stereo not given)	i	-27	i	10*	i	-4.4*
Cc1ccc(-c2cc(-c3ccc(F)cc3)n[nH]2)c(O)c1	i	-3	i	6*	i	-0.87
O=C(NC(Cc1cccc(F)c1)C(=O)O)C1CCCCC1 (stereo not given)	i	nt	nt	nt	nt	nt
CCOc1ccc(NC(=S)NC(=O)c2ccco2)cc1	i	6.1*	i	i	12*	0.03
COC(=O)c1ccc(-c2sc3nc(N4CCOCC4)c4c(c3c2N)CCCC4)o1	nt	-12	-9.2*	6*	i	-0.4

Screening data from PubChem BioAssay.
